For orientation: IC50 means the concentration needed to halve the response being measured.

Our source for the IC50, Activity and viability values is ChEMBL document CHEMBL4325909, “Synthesis and evaluation of chalcone analogues containing a 4-oxoquinazolin-2-yl group as potential anti-tumor agents” (Eur J Med Chem, 2019).

Series [1] concerns MCF7. Kind of series: Cytotoxicity against human MCF7 cells assessed as reduction in cell viability after 72 hrs by MTS assay. It is filed as functional, cell-based. The conditions noted are these: MCF7, 72 h. An outline of the steps:
(§1)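 Cells kept in DMEM with 10% FBS at 37 °C, 5% CO2. Proliferation read by MTS (CellTiter 96 AQueous One) 72 h after exposure across a concentration range. IC50 is the concentration giving 50% proliferation inhibition. Triplicate wells, three independent experiments, mean ± SD.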

Another series has as its system HT-29. Kind of series: Cytotoxicity against human HT-29 cells assessed as reduction in cell viability after 72 hrs by MTS assay. Format: functional, cell-based. To be noted: HT-29, 72 h. An outline of the steps: (§2)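 MTS (CellTiter 96 AQueous One) proliferation read after 72 h of exposure across a concentration range. IC50 is the concentration giving 50% proliferation inhibition. Triplicate determinations in three independent experiments, mean ± SD.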
For orientation: Formazan colour is commonly taken as a measure of viable cells.

Another series relates to HeLa. Kind of series: Cytotoxicity against human HeLa cells assessed as reduction in cell viability after 72 hrs by MTS assay. It is filed as functional, cell-based. An outline of the steps:
as §2

In series [2] the test system is MCF-10A. In words: Cytotoxicity against human MCF10A cells assessed as reduction in cell viability after 72 hrs by MTS assay. It is filed as cell-based. An outline of the steps: as §2
Another series deals with A549. Kind of series: Cytotoxicity against human A549 cells assessed as reduction in cell viability after 72 hrs by MTS assay. It is filed as functional, cell-based. The conditions noted are these: A549, 72 h. The gist of the method: as §2
Series [3] concerns MCF7. In words: Cytotoxicity against human MCF7 cells assessed as reduction in cell viability at 20 uM after 72 hrs by MTS assay relative to control. Format: functional. The gist of the method:
(§3)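 Cells grown in DMEM with 10% FBS at 37 °C, 5% CO2, exposed to 20 μM for 72 h. Proliferation read by MTS and inhibition expressed relative to vehicle. ≥50% inhibition counted as active. Triplicate wells, three independent experiments.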

The next series has as its system MDA-MB-231. Kind of series: Cytotoxicity against human MDA-MB-231 cells assessed as reduction in cell viability after 72 hrs by MTS assay. Format: functional, cell-based. The conditions noted are these: MDA-MB-231, 72 h. The gist of the method: as §2
The test system of series [4] is HCT-116. Kind of series: Cytotoxicity against human HCT116 cells assessed as reduction in cell viability at 20 uM after 72 hrs by MTS assay relative to control. Format: functional. The gist of the method: as §3
In series [5] the test system is HCT-116. In words: Cytotoxicity against human HCT116 cells assessed as reduction in cell viability after 72 hrs by MTS assay. It is filed as functional, cell-based. The conditions noted are these: HCT-116, 72 h. An outline of the steps:
as §1

Series [6] has as its system HCT-116. Kind of series: Induction of apoptosis in human HCT116 cells assessed as early apoptotic cells at 1 uM after 12 hrs by annexin V-FITC/propidium iodide staining-based flow cytometry method (reference value: 3.8%). It is filed as functional.
Series [7] relates to MCF-10A. Kind of series: Induction of apoptosis in human MCF10A cells after 12 hrs by annexin V-FITC/propidium iodide staining-based flow cytometry method. Format: cell-based. An outline of the steps: (§4)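 Cells were stained with Annexin V-FITC/PI and gated by flow cytometry into live, early apoptotic, late apoptotic and necrotic quadrants. Apoptotic fraction is early plus late, mean ± SD of three independent experiments.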
In general terms: A flow cytometer gives signals particle by particle.

Series [8] deals with HCT-116. Kind of series: Induction of apoptosis in human HCT116 cells assessed as viable cells at 1 uM after 12 hrs by annexin V-FITC/propidium iodide staining-based flow cytometry method (reference value: 86.0%). Format: functional. The conditions noted are these: HCT-116, 12 h, read-out: Activity.
Series [9] has as its system HCT-116. In words: Induction of mitochondrial membrane depolarization in human HCT116 cells at 1 uM after 12 hrs by JC-1 staining based fluorescence microscopic analysis. Format: functional, cell-based.
The nature of series [10]: Induction of apoptosis in human MCF10A cells assessed as viable cells at 1 uM after 12 hrs by annexin V-FITC/propidium iodide staining-based flow cytometry method (reference value: 95.4%). Format: cell-based, MCF-10A. The conditions noted are these: read-out: Activity. An outline of the steps: as §4
Series [11] relates to HCT-116. Kind of series: Induction of apoptosis in human HCT116 cells assessed as late apoptotic cells at 1 uM after 12 hrs by annexin V-FITC/propidium iodide staining-based flow cytometry method (reference value: 5.4%). It is filed as functional.
Series [12] concerns HCT-116. Kind of series: Induction of apoptosis in human HCT116 cells at 1 uM after 12 hrs by acridine orange/ethidium bromide staining-based fluorescence microscopic analysis. It is filed as functional, cell-based.
Series [13] concerns MCF-10A. In words: Induction of apoptosis in human MCF10A cells assessed as necrotic cells at 1 uM after 12 hrs by annexin V-FITC/propidium iodide staining-based flow cytometry method (reference value: 0.57%). Format: cell-based. An outline of the steps: as §4
Series [14] has as its system HCT-116. Kind of series: Induction of apoptosis in human HCT116 cells after 12 hrs by annexin V-FITC/propidium iodide staining-based flow cytometry method. It is filed as functional, cell-based.
In series [15] the test system is HCT-116. In words: Induction of reactive oxygen species generation in human HCT116 cells assessed as increase in mitochondrial superoxide generation at 1 uM after 12 hrs by MitoSOX red dye-based fluorescence microscopic analysis. Format: functional, cell-based.
In series [16] the test system is HCT-116. In words: Induction of apoptosis in human HCT116 cells assessed as necrotic cells at 1 uM after 12 hrs by annexin V-FITC/propidium iodide staining-based flow cytometry method (reference value: 4.8%). Format: functional.
Series [17] relates to MCF-10A. Kind of series: Induction of apoptosis in human MCF10A cells assessed as early apoptotic cells at 1 uM after 12 hrs by annexin V-FITC/propidium iodide staining-based flow cytometry method (reference value: 0.20%). Format: cell-based. The gist of the method:
as §4

The structures appear in SMILES notation. The source made the active and inactive calls. The rule behind the calls is not given here.

With `Cc1ccc(C(=O)/C=C/c2nc3ccccc3c(=O)[nH]2)c(C)c1`, the half-maximal inhibitory concentration (IC50) stood at 4.5 µM with MCF7 [1]; 12.5 µM in the series with HT-29; 9.55 µM in the series on HeLa; 5.47 µM in the series on MCF-10A [2]; 13.3 µM in the series on A549; 15.3 µM in the series with MDA-MB-231. The IC50 in the series with HCT-116 [5] was determined as 4.77 µM. Besides, the Activity entry in the series with MCF7 [3] and in the series with HCT-116 [4] was “>=50%” in each case.

`COc1ccccc1C(=O)/C=C/c1nc2ccccc2c(=O)[nH]1`: the half-maximal inhibitory concentration (IC50) was 4.3 µM in the series with MCF7 [1]; 6.71 µM with HT-29; 13.4 µM in the series with HeLa; 5.26 µM in the series with MCF-10A [2]; 13.7 µM in the series on A549; 15.7 µM in the series with MDA-MB-231. In addition, in the series on HCT-116 [5], the IC50 was determined as 3.91 µM. Besides, the Activity entry with MCF7 [3] and with HCT-116 [4] was “>=50%” in each case.

As to `O=C(/C=C/c1nc2ccccc2c(=O)[nH]1)c1ccc(O)cc1`, the half-maximal inhibitory concentration (IC50) is 4.92 µM in the series on MCF7 [1]; 10.7 µM in the series with HT-29; 9.44 µM with HeLa; 6.12 µM in the series on MCF-10A [2]; 15.1 µM with A549; 16.5 µM in the series with MDA-MB-231. For the same compound, in the series on HCT-116 [5], the IC50 is 4.11 µM. Moreover, the Activity result in the series with MCF7 [3] and with HCT-116 [4] was “>=50%” in each case.

For the compound `COc1ccc(C(=O)/C=C/c2nc3ccccc3c(=O)[nH]2)c(OC)c1`, the 50% inhibitory concentration (IC50) in the series with MCF7 [1] came out at 4.49 µM; in the series with HT-29, 8.77 µM; in the series with HeLa, 12.7 µM; in the series with MCF-10A [2] it was 9.14 µM; in the series with A549, 15.5 µM; in the series on MDA-MB-231, 14.3 µM. Also, the IC50 in the series on HCT-116 [5] turned out to be 4.08 µM. Moreover, the Activity entry in the series with MCF7 [3] and in the series with HCT-116 [4] was “>=50%” throughout.

In the case of `O=C(/C=C/c1nc2ccccc2c(=O)[nH]1)c1ccc(Br)cc1`, the IC50 is 3.75 µM in the series with MCF7 [1]; over 20 µM with HT-29; 16.1 µM in the series on HeLa; 11.3 µM in the series with MCF-10A [2]; 19.5 µM in the series on A549; 18.3 µM with MDA-MB-231. For the same compound, the concentration for half-maximal inhibition (IC50) with HCT-116 [5] was found to be 4.74 µM. Also, the Activity result in the series with MCF7 [3] and with HCT-116 [4] was “>=50%” throughout.

Consider `CN[C@@H]1C[C@H]2O[C@@](C)([C@@H]1OC)n1c3ccccc3c3c4c(c5c6ccccc6n2c5c31)C(=O)NC4` [STAUROSPORINE], for which the Activity is 25.6% with HCT-116 [6]; “Dose-dependent effect” in the series on MCF-10A [7]; 8.4% in the series with HCT-116 [11]; 1.22% in the series on MCF-10A [13]; “Dose-dependent effect” with HCT-116 [14]; 3% with HCT-116 [16]. In addition, the Activity in the series with MCF-10A [17] is given as 2.18%. The viability at 1 µM with HCT-116 [8] is 63.1%. The outcome with HCT-116 [9], in the series with HCT-116 [12] and with HCT-116 [15] was Active. For the same compound, the viability at 12 h, 1 µM in series [10] was determined as 85.6%.

Consider `Cc1ccccc1C(=O)/C=C/c1nc2ccccc2c(=O)[nH]1`, for which the IC50 in the series on MCF7 [1] stood at 4.2 µM; in the series with HT-29, 6.45 µM; in the series with HeLa, 10.4 µM; in the series on MCF-10A [2], 6.19 µM; with A549 it was 13.3 µM; in the series with MDA-MB-231, 10.5 µM. Besides, the half-inhibitory concentration (IC50) with HCT-116 [5] is 4.14 µM. Moreover, the Activity entry with MCF7 [3] and in the series with HCT-116 [4] was “>=50%” in each case.

In the case of `O=c1[nH]cc(F)c(=O)[nH]1` [FLUOROURACIL], the concentration for half-maximal inhibition (IC50) was 9.99 µM in the series on HT-29; over 20 µM with HeLa; over 20 µM in the series with MCF-10A [2]; 15 µM with A549; over 20 µM with MDA-MB-231.
